Source: ChEMBL document CHEMBL1687907, “Incorporation of a bioactive reverse-turn heterocycle into a peptide template using solid-phase synthesis to probe melanocortin receptor selectivity and ligand conformations by 2D 1H NMR” (J Med Chem, 2011)
pEC50: −log10 of the molar value. Calls of active or inactive are those of the source. No cut-off for these calls is given here.

How the values were obtained:
Type in all cases: functional, cell-based
[1] = target: Melanocortin receptor 3 (Mus musculus) (UniProt P33033); test: Agonist activity at mouse melanocortin 3 receptor expressed in HEK293 cells at 100 uM after 48 hrs by cAMP based beta-galactosidase reporter gene assay
Summary of the method: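 HEK-293 cells stably expressing mouse MC3R were CRE/β-galactosidase reporter transfected and stimulated 48 h later for 6 h in IBMX/BSA DMEM. Peptide concentrations reached 100 µM. ONPG read at OD405, normalized to protein and forskolin.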

[2] = target: Melanocortin receptor 4 (Mus musculus, UniProt P56450); test: Agonist activity at mouse melanocortin 4 receptor expressed in HEK293 cells after 48 hrs by cAMP based beta-galactosidase reporter gene assay
[3] = target: Melanocyte-stimulating hormone receptor (Mus musculus, UniProt Q01727); test: Agonist activity at mouse melanocortin 1 receptor expressed in HEK293 cells after 48 hrs by cAMP based beta-galactosidase reporter gene assay
[4] = target: Melanocortin receptor 3 (Mus musculus, UniProt P33033); test: Agonist activity at mouse melanocortin 3 receptor expressed in HEK293 cells after 48 hrs by cAMP based beta-galactosidase reporter gene assay
[5] = target: Melanocortin receptor 5 (Mus musculus, UniProt P41149); test: Agonist activity at mouse melanocortin 5 receptor expressed in HEK293 cells after 48 hrs by cAMP based beta-galactosidase reporter gene assay
Sequence of Melanocortin receptor 5 (P41149 whole entry): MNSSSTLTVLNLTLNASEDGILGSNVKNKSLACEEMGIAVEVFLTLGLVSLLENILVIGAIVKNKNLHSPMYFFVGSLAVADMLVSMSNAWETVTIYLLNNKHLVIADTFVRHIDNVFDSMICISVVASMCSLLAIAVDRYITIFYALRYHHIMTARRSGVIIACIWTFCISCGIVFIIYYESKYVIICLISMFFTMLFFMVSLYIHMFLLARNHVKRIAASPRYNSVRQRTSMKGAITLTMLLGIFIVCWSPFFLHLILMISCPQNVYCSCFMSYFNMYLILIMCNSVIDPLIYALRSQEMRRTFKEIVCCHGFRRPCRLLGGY

Sequence of Melanocortin receptor 3 (P33033 whole entry): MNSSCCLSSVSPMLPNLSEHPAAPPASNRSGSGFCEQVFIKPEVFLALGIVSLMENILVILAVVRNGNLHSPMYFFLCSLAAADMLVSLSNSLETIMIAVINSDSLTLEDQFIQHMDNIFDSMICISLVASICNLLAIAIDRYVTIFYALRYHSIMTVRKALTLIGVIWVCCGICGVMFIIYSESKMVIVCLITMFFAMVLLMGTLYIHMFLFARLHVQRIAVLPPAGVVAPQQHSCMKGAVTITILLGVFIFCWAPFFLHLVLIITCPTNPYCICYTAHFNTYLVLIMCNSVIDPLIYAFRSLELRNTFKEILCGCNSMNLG
Sequence of Melanocyte-stimulating hormone receptor (Q01727 whole entry): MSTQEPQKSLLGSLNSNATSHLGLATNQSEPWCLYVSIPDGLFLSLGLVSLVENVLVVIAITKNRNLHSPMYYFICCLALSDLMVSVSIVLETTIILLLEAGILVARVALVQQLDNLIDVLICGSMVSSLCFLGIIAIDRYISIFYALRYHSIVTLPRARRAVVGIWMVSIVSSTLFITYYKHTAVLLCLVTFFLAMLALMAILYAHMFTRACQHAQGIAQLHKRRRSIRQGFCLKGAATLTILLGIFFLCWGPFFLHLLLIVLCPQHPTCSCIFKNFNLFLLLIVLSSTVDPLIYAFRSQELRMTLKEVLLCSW
Sequence of Melanocortin receptor 4 (P56450 whole entry): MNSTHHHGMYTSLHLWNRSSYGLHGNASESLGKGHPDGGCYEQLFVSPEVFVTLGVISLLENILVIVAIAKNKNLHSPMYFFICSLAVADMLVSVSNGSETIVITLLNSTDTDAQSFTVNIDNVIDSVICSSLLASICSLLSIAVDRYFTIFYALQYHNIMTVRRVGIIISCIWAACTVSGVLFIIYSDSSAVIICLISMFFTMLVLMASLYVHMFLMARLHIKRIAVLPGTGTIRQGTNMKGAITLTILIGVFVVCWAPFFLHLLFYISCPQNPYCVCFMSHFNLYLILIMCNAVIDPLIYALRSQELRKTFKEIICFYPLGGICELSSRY
Sequence of Melanocortin receptor 3 (Mus musculus) (P33033 whole entry): as the sequence (P33033 whole entry) above

SMILES	Activity [1]	pEC50 [2]	pEC50 [3]	pEC50 [4]	pEC50 [5]
C[C@@H]1NC(=O)[C@H](CC(N)=O)NC(=O)[C@H](Cc2c[nH]c3ccccc23)NC(=O)[C@H](CCCNC(=N)N)N2C[C@@H](Cc3ccccc3)NC(=O)[C@@H](CSCC2=O)NC(=O)[C@H](Cc2cnc[nH]2)NC(=O)[C@@H](NC(=O)[C@@H](N)Cc2ccc(O)cc2)CSSC[C@@H](C(=O)N[C@@H](Cc2ccc(O)cc2)C(N)=O)NC(=O)[C@H](Cc2ccccc2)NC1=O		5.49			
C[C@@H]1NC(=O)[C@H](CC(N)=O)NC(=O)[C@H](Cc2c[nH]c3ccccc23)NC(=O)[C@H](CCCNC(=N)N)N2C[C@@H](Cc3ccccc3)NC(=O)[C@H](CSCC2=O)NC(=O)[C@H](Cc2cnc[nH]2)NC(=O)[C@@H](NC(=O)[C@@H](N)Cc2ccc(O)cc2)CSSC[C@@H](C(=O)N[C@@H](Cc2ccc(O)cc2)C(N)=O)NC(=O)[C@H](Cc2ccccc2)NC1=O	inactive				
C[C@@H]1NC(=O)[C@H](CC(N)=O)NC(=O)[C@H](Cc2c[nH]c3ccccc23)N2C[C@H](CCCN=C(N)N)NC(=O)[C@H](CSCC2=O)NC(=O)[C@@H](Cc2ccccc2)NC(=O)[C@H](Cc2cnc[nH]2)NC(=O)[C@@H](NC(=O)[C@@H](N)Cc2ccc(O)cc2)CSSC[C@@H](C(=O)N[C@@H](Cc2ccc(O)cc2)C(N)=O)NC(=O)[C@H](Cc2ccccc2)NC1=O		7.07	7.48	6.31	7.14
C[C@@H]1NC(=O)[C@H](CC(N)=O)NC(=O)[C@H](Cc2c[nH]c3ccccc23)NC(=O)[C@H](CCCN=C(N)N)NC(=O)[C@@H](Cc2ccccc2)NC(=O)[C@H](Cc2cnc[nH]2)NC(=O)[C@@H](NC(=O)[C@@H](N)Cc2ccc(O)cc2)CSSC[C@@H](C(=O)N[C@@H](Cc2ccc(O)cc2)C(N)=O)NC(=O)[C@H](Cc2ccccc2)NC1=O		9.57	9.46	8.70	8.64

More lines, now with the values ahead:

Activity [1]	pEC50 [2]	pEC50 [3]	pEC50 [4]	pEC50 [5]	SMILES
inactive					C[C@@H]1NC(=O)[C@H](CC(N)=O)NC(=O)[C@H](Cc2c[nH]c3ccccc23)NC(=O)[C@H](CCCNC(=N)N)NC(=O)[C@@H](Cc2ccccc2)N2C[C@H](Cc3cnc[nH]3)NC(=O)[C@@H](CSCC2=O)NC(=O)[C@@H](NC(=O)[C@@H](N)Cc2ccc(O)cc2)CSSC[C@@H](C(=O)N[C@@H](Cc2ccc(O)cc2)C(N)=O)NC(=O)[C@H](Cc2ccccc2)NC1=O
	6.19	6.79	5.12	6.47	CC(=O)N[C@@H](Cc1cnc[nH]1)C(=O)N[C@H](Cc1ccccc1)C(=O)N[C@@H]1CSCC(=O)N([C@@H](Cc2c[nH]c3ccccc23)C(N)=O)C[C@H](CCCN=C(N)N)NC1=O
